Measurements: ChEMBL document CHEMBL2311288, “Discovery of liver-targeted inhibitors of stearoyl-CoA desaturase (SCD1)” (Bioorg Med Chem Lett, 2013)

What was measured:
[1] = target: T1, Acyl-CoA desaturase 1 (Rattus norvegicus, UniProt P07308); test: Inhibition of rat SCD1 by rat microsomal assay
T1 sequence (P07308 whole entry): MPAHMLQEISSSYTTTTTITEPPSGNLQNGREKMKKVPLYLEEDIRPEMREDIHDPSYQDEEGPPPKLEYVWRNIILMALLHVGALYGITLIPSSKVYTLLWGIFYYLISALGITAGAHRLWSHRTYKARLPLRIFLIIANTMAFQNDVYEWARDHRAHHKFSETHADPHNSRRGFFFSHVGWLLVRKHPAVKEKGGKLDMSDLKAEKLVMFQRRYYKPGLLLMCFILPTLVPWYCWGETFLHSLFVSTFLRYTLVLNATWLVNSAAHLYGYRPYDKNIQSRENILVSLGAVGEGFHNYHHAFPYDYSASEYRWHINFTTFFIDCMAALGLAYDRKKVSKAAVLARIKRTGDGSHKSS
How it was run: (§1)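 Microsomal desaturase activity was measured in 100 mM Tris HCl pH 7.3 with 2 mM NADH and [9,10-3H]stearoyl-CoA for 15 min at room temperature. The reaction was stopped on ice with trichloroacetic acid, then passed through activated charcoal, and tritium in the filtrate was counted. Compounds were tested in 2% DMSO final. Percent inhibition = (total−sample)/(total−blank)×100, with the blank set by 10⁻⁴ M of a standard inhibitor.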

[2] = Ratio of drug level in liver to plasma of rat at 10 mg/kg measured after 6 hrs; assay type: ADME, organism-based; parameters: dose 10 mg/kg
How it was run: (§2)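 Rats were given a single 10 mg/kg dose. Plasma exposure (AUC, Cmax) was determined, and drug concentrations in plasma, brain and liver were measured at 6 h post-dose. The liver/plasma ratio was taken from the 6 h levels.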

[3] = Cmax in rat at 10 mg/kg; assay type: ADME, organism-based; parameters: dose 10 mg/kg; conditions: in vivo; how it was run: as §2
[4] = system: Rattus norvegicus; test: AUC in rat at 10 mg/kg; assay type: ADME, organism-based, Plasma; parameters: dose 10 mg/kg; conditions: in vivo; how it was run: as §2
[5] = Plasma concentration in rat at 10 mg/kg measured after 6 hrs; assay type: ADME, organism-based; parameters: dose 10 mg/kg; how it was run: as §2
[6] = Drug level in liver in rat at 10 mg/kg measured after 6 hrs; assay type: ADME, organism-based; parameters: dose 10 mg/kg; conditions: read-out: Drug uptake; how it was run: as §2
[7] = system: Mus musculus; test: Toxicity in CD-1 mouse assessed as lacrimation up to 300 mg/kg, po; assay type: organism-based; parameters: dose 300 mg/kg, route oral; conditions: in vivo
[8] = system: Mus musculus; test: Toxicity in CD-1 mouse assessed as alopecia up to 300 mg/kg, po; assay type: organism-based; parameters: dose 300 mg/kg, route oral; conditions: in vivo
[9] = system: Mus musculus; test: Toxicity in CD-1 mouse assessed as article related testes up to 300 mg/kg, po; assay type: organism-based, Testis; parameters: dose 300 mg/kg, route oral; conditions: in vivo
[10] = system: Mus musculus; test: Toxicity in CD-1 mouse assessed as swelling of the lips up to 300 mg/kg, po; assay type: organism-based; parameters: dose 300 mg/kg, route oral; conditions: in vivo
[11] = system: Mus musculus; test: Toxicity in CD-1 mouse assessed as meibomian gland (atrophy, squamous metaplasia) up to 300 mg/kg, po; assay type: organism-based; parameters: dose 300 mg/kg, route oral; conditions: in vivo
[12] = AUC (0 to 24 hrs) in CD-1 mouse at 300 mg/kg, po; assay type: ADME, organism-based; parameters: time < 24 hr, dose 300 mg/kg, route oral; conditions: plasma
How it was run: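 Male CD-1 mice received single daily oral gavage doses of 30, 100 or 300 mg/kg for 2 weeks. Plasma drug levels were determined on Day 13, and exposure was expressed as AUC(0–24 h).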

[13] = system: Mus musculus; test: Toxicity in CD-1 mouse assessed as peri-orbital swelling up to 300 mg/kg, po; assay type: organism-based; parameters: dose 300 mg/kg, route oral; conditions: in vivo
[14] = system: Mus musculus; test: Toxicity in mouse assessed as abnormalities in skin at 30 mg/kg; assay type: organism-based; parameters: dose 30 mg/kg; conditions: in vivo
[15] = Plasma concentration in AKR/J mouse at 30 mg/kg measured after 4 hrs; assay type: ADME, organism-based; parameters: dose 30 mg/kg
How it was run: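 Male AKR/J mice, 7 weeks old (n = 10/group) and fed a 10% kcal low-fat diet, were given oral doses of 1, 3, 10 or 30 mg/kg. Plasma was collected 4 h after dosing, and drug concentration in that plasma was measured.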

[16] = system: Mus musculus; test: Toxicity in mouse assessed as abnormalities in eyes at 30 mg/kg; assay type: organism-based; parameters: dose 30 mg/kg; conditions: in vivo
[17] = system: Mus musculus; test: Toxicity in CD-1 mouse assessed as eyelid atrophy of sebaceous gland up to 300 mg/kg, po; assay type: organism-based; parameters: dose 300 mg/kg, route oral; conditions: in vivo
[18] = system: Mus musculus; test: Toxicity in CD-1 mouse assessed as ocular opacity up to 300 mg/kg, po; assay type: organism-based, Eye; parameters: dose 300 mg/kg, route oral; conditions: in vivo
[19] = system: Mus musculus; test: Toxicity in CD-1 mouse assessed as eyes (corneal degeneration, inflammation) up to 300 mg/kg, po; assay type: organism-based, Cornea; parameters: dose 300 mg/kg, route oral; conditions: in vivo
[20] = system: Mus musculus; test: Toxicity in CD-1 mouse assessed as skin atrophy of sebaceous gland up to 300 mg/kg, po; assay type: organism-based; parameters: dose 300 mg/kg, route oral; conditions: in vivo
[21] = system: Mus musculus; test: Toxicity in CD-1 mouse assessed as atrophy of the harderian and meibomian glands up to 300 mg/kg, po; assay type: organism-based; parameters: dose 300 mg/kg, route oral; conditions: in vivo
[22] = target: T2, Acyl-CoA desaturase 1 (Mus musculus, UniProt P13516); test: Inhibition of mouse SCD1; how it was run: as §1
T2 sequence (P13516 whole entry): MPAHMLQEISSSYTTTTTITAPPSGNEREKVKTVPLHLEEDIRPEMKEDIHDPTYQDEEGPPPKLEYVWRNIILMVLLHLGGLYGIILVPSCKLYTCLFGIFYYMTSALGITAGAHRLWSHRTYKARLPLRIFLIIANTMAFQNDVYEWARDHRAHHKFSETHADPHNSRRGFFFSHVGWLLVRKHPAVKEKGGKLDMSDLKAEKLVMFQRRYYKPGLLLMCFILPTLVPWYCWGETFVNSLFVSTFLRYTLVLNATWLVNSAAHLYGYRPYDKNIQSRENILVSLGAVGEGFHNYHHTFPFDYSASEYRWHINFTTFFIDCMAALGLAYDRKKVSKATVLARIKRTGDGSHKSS

`CC(=O)NCC(=O)N1CCC2(CC1)CCN(Cc1cccc(F)c1)c1ccccc1O2` showed an IC50 [1] of over 10000 nM.

For `CC(=O)NCC(=O)N1CCC2(CC1)CCN(Cc1ccc(C)cc1)c1ccccc1O2`, the IC50 [1] was 1100 nM.

Work on `CC(=O)NCC(=O)N1CCC2(CC1)CCN(Cc1ccc(C(C)(C)C)cc1)c1ccccc1O2` yielded a Kp at 6 h [2] of 13, a Cmax [3] of 1100 ng/g and an AUC [4] of 3464 ng·h/g. The IC50 [1] was 17 nM, the concentration at 6 h [5] was 210 ng/g and the concentration at 6 h [6] was 2670 ng/g.

`COc1ccccc1CN1CCC2(CCN(C(=O)CNC(C)=O)CC2)Oc2ccccc21` showed an IC50 [1] of 2900 nM.

`N#Cc1cnc(N2CCC3(CC2)CCN(Cc2cccc(C(F)(F)F)c2)c2ccccc2O3)s1` showed a Kp at 6 h [2] of 20, a Cmax [3] of 105 ng/g and an AUC [4] of 383 ng·h/g. It also gave an IC50 [1] of 1 nM, a concentration at 6 h [5] of 72 ng/g and a concentration at 6 h [6] of 1510 ng/g.

For `CC(=O)NCC(=O)N1CCC2(CC1)CCN(Cc1ccc(F)cc1)c1ccccc1O2`, the IC50 [1] was 460 nM.

`Fc1cccc2c1CCC1(CCN(c3ccc(-c4nnc(Cc5cccnc5)o4)nn3)CC1)O2` gave an IC50 [1] of 2 nM.

For `CCc1ccc(CN2CCC3(CCN(C(=O)CNC(C)=O)CC3)Oc3ccccc32)cc1`, the Cmax [3] was 579 ng/g, the AUC [4] was 1288 ng·h/g and the IC50 [1] was 57 nM. It also gave a concentration at 6 h [5] of 19 ng/g and a concentration at 6 h [6] of under 100 ng/g.

With `CNC(=O)c1cnc(N2CCC3(CC2)CCN(Cc2cccc(C(F)(F)F)c2)c2ccccc2O3)s1` the AUC [4] was 0 ng·h/g and the IC50 [1] was 3 nM.

In the case of `CNC(=O)c1cnc(N2CCC3(CC2)CCN(Cc2ccc(C(C)(C)C)cc2)c2ccccc2O3)s1`, the IC50 [1] is reported as 4 nM.

Work on `COc1ccc(C(F)(F)F)c(C(=O)N2CCN(c3ccc(C(=O)NCCCc4ccccc4)cn3)CC2)c1` yielded an IC50 [1] of 100 nM.

In the case of `CC(=O)NCC(=O)N1CCC2(CC1)CCN(Cc1cccc(C(F)(F)F)c1)c1ccccc1O2`, the IC50 [1] is reported as 32 nM.

`O=C(O)Cn1nnc(-c2cc(N3CCC(Oc4ccccc4C(F)(F)F)CC3)no2)n1` showed an IC50 [1] of 3 nM.

`CC(=O)NCC(=O)N1CCC2(CC1)CCN(CC(C)C)c1ccccc1O2` showed an IC50 [1] of over 10000 nM.

For `CNC(=O)c1cccc(NC(=O)N2CCC(Oc3ccccc3Cl)CC2)c1`, the Activity [7] was “Toxic”, the Activity [8] was “Toxic” and the Activity [9] was “Non-toxic”. For the same molecule, the Activity [10] was “Toxic”, the Kp at 6 h [2] was 8 and the Cmax [3] was 599 ng/g. The Activity [11] was “Toxic”, the AUC(0-t) at 24 h [12] was 216 µM·h and the Activity [13] was “Toxic”. For the same molecule, the Activity [14] was “Non-toxic”, the concentration at 4 h [15] was 1780 ng/mL and the AUC [4] was 1435 ng·h/g. The Activity [16] was “Non-toxic”, the IC50 [1] was under 4 nM and the Activity [17] was “Toxic”. For the same molecule, the Activity [18] was “Toxic”, the Activity [19] was “Toxic” and the concentration at 6 h [5] was 66 ng/g. The Activity [20] was “Toxic”, the Activity [21] was “Toxic” and the concentration at 6 h [6] was 529 ng/g.

`O=C(NCCC1CC1)c1ccc(N2CCC3(CC2)CCN(Cc2cccc(C(F)(F)F)c2)c2ccccc2O3)cc1` showed an IC50 [1] of 2200 nM.

With `O=C(NCC(=O)N1CCC2(CC1)CCN(Cc1cccc(C(F)(F)F)c1)c1ccccc1O2)c1ccccc1` the IC50 [1] was 2600 nM.

Molecule `O=C(NCCC1CC1)c1cnc(N2CCC3(CC2)CCN(Cc2cccc(C(F)(F)F)c2)c2ccccc2O3)s1` has an IC50 [1] of 930 nM.

`CC(=O)NCC(=O)N1CCC2(CC1)CCN(Cc1ccccc1C)c1ccccc1O2` showed an IC50 [1] of 1200 nM.

In the case of `COc1cccc(CN2CCC3(CCN(C(=O)CNC(C)=O)CC3)Oc3ccccc32)c1`, the IC50 [1] is reported as 1800 nM.

With `CC(=O)NCC(=O)N1CCC2(CC1)CCN(Cc1ccccc1F)c1ccccc1O2` the IC50 [1] was over 10000 nM.

Molecule `CC(=O)NCC(=O)N1CCC2(CC1)CCN(CCc1ccccc1)c1ccccc1O2` has an IC50 [1] of 1600 nM.

`CC(=O)NCC(=O)N1CCC2(CC1)CCN(CCC(C)C)c1ccccc1O2` gave an IC50 [22] of 6.4 µM.
